Activity calls are given as the source filed them. The calls are words filed in the database; no cut-off is given here.

The text below walks through data of ChEMBL document CHEMBL3580596, “Discovery of Multitarget Antivirals Acting on Both the Dengue Virus NS5-NS3 Interaction and the Host Src/Fyn Kinases” (J Med Chem, 2015).

Series [1] concerns dengue virus type 2. As to the kind of experiment: Antiviral activity against DENV serotype 2 strain New Guinea V infected in African green monkey Vero B cells assessed as inhibition of virus-induced cytopathogenic effect after 7 days. Type of series: functional, organism-based. The method, boiled down: (§1)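 Vero-B cells, 7×10^3/well, adhered overnight, then given 1:2 serial dilutions (start 100 μg/mL) plus 100 CCID50 DENV-2 NGC (virus grown in C6/36 cells) in MEM with 2% FBS. After 7 days, fixed with ethanol and stained with 1% methylene blue. EC50 for 50% inhibition of virus-induced CPE comes from microscopic scoring of each well.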

Series [2] can be described thus: Cytotoxicity against african green monkey Vero B cells. In kind it is cell-based. The conditions noted are these: chlorocebus sabaeus. The essentials: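 Uninfected Vero-B cells treated with compound dilutions; CC50 taken as concentration giving 50% reduction of metabolic activity or cell growth. Read-out by MTS/PMS (yield-assay series) or by 7-day methylene blue staining with microscopic scoring (CPE series, 1:2 dilutions from 100 μg/mL).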

Series [3] concerns the target Proto-oncogene tyrosine-protein kinase Src (Homo sapiens) (UniProt P12931). Nature of the series: Inhibition of human his-tagged full length Src active enzyme using KVEKIGEGTYGVVYK substrate by scintillation counting analysis.
Series [4] has as its target Tyrosine-protein kinase Fyn (Homo sapiens) (UniProt P06241). Nature of the series: Inhibition of human his-tagged full length Fyn active enzyme using KVEKIGEGTYGVVYK substrate by scintillation counting analysis.
Series [5] concerns the target Proto-oncogene tyrosine-protein kinase Src (Homo sapiens) (UniProt P12931). As to the kind of experiment: Inhibition of human his-tagged full length Src active enzyme using KVEKIGEGTYGVVYK substrate at 100 uM by scintillation counting analysis.
The target of series [6] is Tyrosine-protein kinase Fyn (Homo sapiens) (UniProt P06241). Nature of the series: Inhibition of human his-tagged full length Fyn active enzyme using KVEKIGEGTYGVVYK substrate at 100 uM by scintillation counting analysis.
Sequence of Tyrosine-protein kinase Fyn (Homo sapiens) (P06241 2-537 limits assumed): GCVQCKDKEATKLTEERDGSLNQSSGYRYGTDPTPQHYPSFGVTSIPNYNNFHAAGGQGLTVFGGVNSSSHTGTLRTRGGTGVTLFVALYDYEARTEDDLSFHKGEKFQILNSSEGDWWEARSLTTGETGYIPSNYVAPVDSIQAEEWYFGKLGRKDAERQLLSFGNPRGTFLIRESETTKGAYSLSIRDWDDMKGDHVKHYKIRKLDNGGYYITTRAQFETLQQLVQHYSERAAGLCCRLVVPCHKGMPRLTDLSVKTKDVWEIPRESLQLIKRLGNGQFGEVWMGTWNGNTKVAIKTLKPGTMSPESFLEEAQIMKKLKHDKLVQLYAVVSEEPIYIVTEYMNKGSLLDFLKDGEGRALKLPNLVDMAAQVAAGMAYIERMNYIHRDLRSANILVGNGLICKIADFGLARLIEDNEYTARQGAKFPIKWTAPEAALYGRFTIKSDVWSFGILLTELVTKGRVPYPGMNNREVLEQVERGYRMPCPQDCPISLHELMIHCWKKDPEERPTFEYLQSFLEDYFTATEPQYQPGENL
For series [7], the system named is dengue virus type 2. Nature of the series: Antiviral activity against DENV serotype 2 strain New Guinea V infected in African green monkey Vero B cells assessed as inhibition of virus replication after 4 days by qRT-PCR analysis. Type of series: functional, organism-based. The conditions noted are these: 96 h. The essentials:
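Vero-B cells, 5×10^4/well, infected one day after seeding with 100 CCID50 DENV-2 NGC for 2 h, then washed 3 times. Cultured 4 days with 5-fold compound dilutions (50–0.08 μg/mL) in medium with 2% FBS. Supernatant viral RNA measured by RT-qPCR; EC50 (50% inhibition of RNA replication) found by logarithmic interpolation.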

A short description of series [8]: Selectivity index, ratio of CC50 for African green monkey Vero B cells to EC50 for DENV serotype 2 strain New Guinea V.
Series [9] concerns dengue virus type 2. As to the kind of experiment: Inhibition of DENV2 His- and FLAG-tagged NS3 and NS5 protein interaction at 500 uM after 1 hr by alphascreen assay. A general note: Alpha assays give light when donor and acceptor beads are brought close together.
For series [10], the system named is dengue virus type 2. Nature of the series: Inhibition of DENV2 His- and FLAG-tagged NS3 and NS5 protein interaction at 50 uM after 1 hr by alphascreen assay. The method, boiled down:
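Wheat-germ cell-free expressed HF-NS3 (or HF-DHFR as negative control) and GST-tagged biotinylated NS5, 25 nM each, incubated 1 h at room temperature with compound (0.5% DMSO) in Tris pH 7.5/NaCl/MgCl2/DTT/BSA/Tween-20 buffer. Then anti-FLAG IgG, protein A acceptor and streptavidin donor beads added for 1 h; luminescence expressed as % of DMSO control, n=2.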

The subject of series [11] is dengue virus type 2. Nature of the series: Antiviral activity against DENV serotype 2 strain New Guinea V infected in African green monkey Vero B cells assessed as RNA replication after 4 days by RT-qPCR analysis. In kind it is functional, organism-based. The essentials: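 Vero-B cells (5×10^4/well) infected 2 h with DENV-2 NGC (100 CCID50), washed 3×, then cultured 4 days with 5-fold serial compound dilutions (50 – 0.08 μg/mL) in MEM with 2% FBS. Viral RNA in supernatant quantified by RT-qPCR; EC50 (50% inhibition of viral RNA replication) by logarithmic interpolation.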

For series [12], the system named is dengue virus type 2. As to the kind of experiment: Ratio of ribavirin EC50 to compound EC50 for DENV serotype 2 strain New Guinea V infected in African green monkey Vero B cells assessed as inhibition of virus-induced cytopathogenic effect after 7 days. Type of series: functional. (In general: Damage to the host cells serves as the signal in cytopathic effect assays.)

For series [13], the system named is Dengue virus. As to the kind of experiment: Antiviral activity against DENV by CPE-reduction assay. In kind it is functional, organism-based. The method, boiled down: as §1
Setting [14] is: Dengue virus, New Guinea V, Vero, 168 h, read-out: EC50.

Sequence of Proto-oncogene tyrosine-protein kinase Src (Homo sapiens) (P12931 2-536 limits assumed): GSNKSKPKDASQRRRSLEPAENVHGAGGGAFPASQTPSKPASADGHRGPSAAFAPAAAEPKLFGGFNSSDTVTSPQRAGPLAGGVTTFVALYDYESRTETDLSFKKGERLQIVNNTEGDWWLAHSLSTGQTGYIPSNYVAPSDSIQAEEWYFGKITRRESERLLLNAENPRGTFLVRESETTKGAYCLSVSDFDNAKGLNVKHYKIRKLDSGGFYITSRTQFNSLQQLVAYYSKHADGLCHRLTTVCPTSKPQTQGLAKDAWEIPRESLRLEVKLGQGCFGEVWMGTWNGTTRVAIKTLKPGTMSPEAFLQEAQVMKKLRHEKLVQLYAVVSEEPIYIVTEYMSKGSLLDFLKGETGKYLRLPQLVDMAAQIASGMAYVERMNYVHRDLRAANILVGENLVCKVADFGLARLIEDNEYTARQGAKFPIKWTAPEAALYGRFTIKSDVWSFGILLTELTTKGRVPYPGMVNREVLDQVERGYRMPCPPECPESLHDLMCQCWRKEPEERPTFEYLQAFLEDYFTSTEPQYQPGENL

As to `Cc1cc(OCc2ccc(F)cc2F)cc(=O)n1Cc1cn(Cc2cccc(Br)c2)nn1`, in series [1] (vero), the EC50 (commonly the concentration needed to bring the measured effect to its halfway point) is “Not Active”. Further, the CC50 (as a rule, the concentration giving 50% cytotoxicity) in [2] amounted to 36 µM.
With `COc1ccc2c(Nc3ccc(Cl)cc3Cl)c(C#N)cnc2c1`, the EC50 entry in series [1] (vero) was “Not Active”. Also, in [2], half-maximal cytotoxicity (CC50) was put at 19 µM. In addition, the ID50 in [3] amounted to 0.2 µM; in series [4] it was 2 µM.
Compound `NS(=O)(=O)c1ccc(Nc2nc(N3CCN(CCO)CC3)nc3nc[nH]c23)cc1` registered a CC50 in [2] of 437 µM.
With `COc1ccc2c(Nc3ccc(N4CCN(C)CC4)cc3)c(C#N)cnc2c1`, in series [1] (vero), the EC50 entry is “Not Active”. This compound returned a half-maximal cytotoxic concentration (CC50) in [2] of 7.9 µM. Also, the inhibition entry in [5] and in series [6] was “inactive” each time.
Consider `NC(=O)c1ncn([C@@H]2O[C@H](CO)[C@@H](O)[C@H]2O)n1` [RIBAVIRIN], for which the CC50 in [2] was 409 µM. Besides, in series [7], the EC50 worked out at 42 µM. Further, the “Ratio CC50/EC50” value in [8] was greater than 10.
Take `CNc1nc(Nc2cccc(O)c2)c2nc[nH]c2n1`: the CC50 in series [2] worked out at 168 µM. In addition, the inhibition (as a rule, the drop in the measured response relative to a control, in per cent) in series [9] is “Active”. In addition, the inhibition is 33% in series [10] and “Dose-dependent effect” in series [11]. For the same compound, the ID50 in series [5] came out at 4.9 µM; in [4], 3.6 µM. The EC50 in series [7] was found to be 5.3 µM. The “Ratio EC50” value in series [12] was 10. Besides, the “Ratio CC50/EC50” value in series [8] is reported as 32.
Take `CC(=O)c1ccc(Nc2nc(NCCC(C)C)nc3[nH]cnc23)cc1`: the CC50 in series [2] is 85 µM. Further, in [9], the inhibition entry was “Active”. The EC50 in [7] is 59 µM. Moreover, the “Ratio CC50/EC50” value in series [8] was 1.
Consider `NS(=O)(=O)c1ccc(Nc2nc(N3CCOCC3)nc3[nH]cnc23)cc1`, for which the EC50 result in [1] (vero) is listed as “Not Active”. Moreover, half-maximal cytotoxicity in series [2] (CC50) was put at 373 µM. The inhibition result in series [9] is “Active”. In addition, the results for the ID50 in series [3] and in [4] were 0.9 µM and 0.5 µM, respectively.
Regarding `CN1CCN(CCOc2cc(OC3CCOCC3)c3c(Nc4c(Cl)ccc5c4OCO5)ncnc3c2)CC1` [SARACATINIB], the EC50 in series [13] was 6 µM.
With `Cc1cc(OCc2ccc(F)cc2F)cc(=O)n1Cc1cn(Cc2cccc(C(F)(F)F)c2)nn1`, the EC50 result in series [1] (vero) was “Not Active”. In [2], this compound showed a CC50 of 40 µM. Besides, the inhibition result in series [5] and in series [6] was “inactive” throughout.
For the compound `COc1cc2ncc(C#N)c(Nc3ccc(Cl)cc3Cl)c2cc1OC`, in series [1] (setting [14]), the EC50 is less than 5.7 µM. This compound yielded a CC50 in [2] of less than 5.7 µM. Further, the results for the ID50 in [3] and in [4] were 0.03 µM and 0.22 µM, respectively.
For `NS(=O)(=O)c1ccc(Nc2nc(N3CCN(CCO)CC3)nc3[nH]cnc23)cc1`, in series [1] (vero), the concentration giving a half-maximal response (EC50) entry is on record as “Not Active”. The inhibition entry in series [9] was “Active”. Also, the values for the ID50 in series [3] and in [4] were 7.4 µM and 4.8 µM, respectively.
On to `COc1ccc(Cn2c(C)cc(OCc3cccc(F)c3)cc2=O)cc1`, for which the EC50 in [1] (setting [14]) was less than 6.4 µM. For the same compound, in series [2], the CC50 is less than 6.4 µM. Besides, the inhibition result in series [5] and in [6] was “inactive” throughout.
In series [2], `CC(=O)c1ccc(Nc2nc(NCCO)nc3[nH]cnc23)cc1` displayed a CC50 of 160 µM. Moreover, in series [9], the inhibition entry was “Active”. Also, the EC50 in [7] is 72 µM. In [8], the “Ratio CC50/EC50” value was 2.
With `OCCN1CCN(c2nc(Nc3ccccc3)c3nc[nH]c3n2)CC1`, the EC50 entry in series [1] (vero) is “Not Active”. This compound also had a CC50 in series [2] of 474 µM. The inhibition entry in [9] was “Active”. Also, the ID50 in series [3] and in series [4] was 4.2 µM in each case.
In [2], `CC(C)CCNc1nc(Nc2cccc(O)c2)c2nc[nH]c2n1` displayed a cytotoxic concentration (CC50) of 151 µM. Also, in series [9], the inhibition entry is “Active”. The ID50 in [3] and in [4] was 1.7 µM throughout. The half-maximal effective concentration (EC50) in series [7] was found to be 20 µM. For the same compound, the “Ratio CC50/EC50” value in series [8] was 8.
Take `CNc1nc(Nc2ccc(C(C)=O)cc2)c2nc[nH]c2n1`: in series [2], the CC50 was greater than 177 µM. The inhibition entry in series [9] is “Active”. The concentration giving a half-maximal response (EC50) in [7] was found to be 42 µM. In addition, the “Ratio CC50/EC50” value in series [8] is greater than 4.
For the compound `Oc1cccc(Nc2nc(NCc3ccccc3)nc3[nH]cnc23)c1`, in [2], the CC50 was greater than 150 µM. Besides, in series [9], the inhibition result is “Active”. Further, the ID50 in [3] was determined as 3.7 µM; in [4], 4.1 µM. Further, in series [7], the EC50 was determined as 69 µM. In addition, the “Ratio CC50/EC50” value in series [8] was greater than 2.
`Cc1nc(Nc2ncc(C(=O)Nc3c(C)cccc3Cl)s2)cc(N2CCN(CCO)CC2)n1` [DASATINIB] yielded an EC50 in [13] of 1 µM.
